Source: the EternaBench riboswitch data

Test system: MS2 coat protein
Experiment: apparent Kd, MS2 coat protein; higher = weaker binding; RNA-MaP array; FMN 200 µM where present
How it was run: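 In 100 mM Tris-HCl pH 7.5, 80 mM KCl, 4 mM MgCl2, BSA, DTT, yeast tRNA and Tween-20, SNAP-549-labelled MS2 coat protein was titrated from 0.7 or 1.5 nM, doubling to 3 µM, over designs transcribed by stalled E. coli RNA polymerase on Illumina sequencing-chip clusters. This was done first without ligand, then with ligand held constant. After green signal was normalised to red-channel RNA signal and control-cluster median Fmax, the apparent Kd was taken as the median of filtered per-cluster binding-curve fits.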

[1] = designed as: ON switch for flavin mononucleotide, no ligand
[2] = ligand present: flavin mononucleotide, designed as: ON switch for flavin mononucleotide
[3] = designed as: OFF switch for flavin mononucleotide, no ligand
[4] = ligand present: flavin mononucleotide, designed as: OFF switch for flavin mononucleotide

| Sequence | apparent Kd [1] [µM] | apparent Kd [2] [µM] | apparent Kd [3] [µM] | apparent Kd [4] [µM] |
| --- | --- | --- | --- | --- |
| UGUUGUAUUACAGGAUAUCUAUUAGCUUUAUUUAGAGAAGGGUAUUCACAUGAGGAUCACCCAUGUAUAUACGAGGAAGUUGUG | 0.0461 | 0.0502 | – | – |
| AUUAUUGACGAAGGAUAUGGAUACAUGAGGAUCACCCAUGUAUAUUUUGUGAUCAUAUUUAUGAUCCAGAAGGUCGUUGUUUAU | – | – | 0.0373 | 0.113 |
| UGAGACCUCACAGGAUAUGCUGGACUUUGUCCAGCAGAAGGGUGAAAACAUGAGGAUCACCCAUGUAUGGUCUCCAAAUUUAAA | 0.187 | 0.0136 | – | – |
| CGGGAAGUCGUAGGAUAUGGUGAUGUACAUGAGGAUCACCCAUGUCCGUCUUCUCUCACAAGAUGCCAGAAGGGCGACUCCCGG | 0.641 | 0.317 | – | – |
| GGCUCAUUUACAUUAAUGUGCAGACAGGAUAUCCACCGCGGUUCCUACAUGAGGAUCACCCAUGUGGAGAAGGGUCGCUAAUGG | – | – | 0.0291 | 0.0722 |
| GUCAGCUCGUGAGGAUAUACAACACUGCUUCGGCAGUGUAUUUAGAUCACAUGAGGAUCACCCAUGUAGAAGGCACGAGCUGAU | – | – | 0.0156 | 0.363 |
| GAUCUACAUGAGGAUCACCCAUGUAAGGAUAUCGUCACUGGAGCUUCGGCUCCAGUGACGAGAAGGUACAAUUA | – | – | 0.0288 | 0.0321 |
| CUUUUGUGAGGAUAUUAGUUGUAAAUAAAUAAAAUUACUACUGAGAAGGCACAUGAGGAUCACCCAUGUUCCUC | – | – | 0.0333 | 0.161 |
| UAAAAGCUAGGAUAUACAUGAGGAUCACCCAUGUAAUCUCUCACUUACACGGAGGAUCGUAGAAGGAGCACAAA | – | – | 0.0217 | 0.0556 |
| AAAAAACAAGGAUAUACGUAUGAGGAUUGUCUUAAUUUUUGACAUGAGGAUCACCCAUGUAGAAGGUGUUAAAA | – | – | 0.12 | 0.126 |
| CACAACCAGGGAGGAUAUACAUGAGGAUCACCCAUGUUCGGCUCCCAUGCAGGAUGCCGUCCCGUGUAGAAGGCCCAGCGAUAG | – | – | 0.00991 | 0.0323 |
| ACUUGACAUGAGGAUCACCCAUGUCAGGAUAUAGUAGGACAAAUAAAUAAAAGUUCUACUAGAAGGGACGUGGG | – | – | 0.0216 | 0.0225 |
| AAACACGGACAUGAGGAUCACCCAUGUGGCGAAAGCCUUGGAAGAAGGCCGUAUGCAAAGCAUACGGAGGAUAUUCAUACCGUG | 0.0156 | 0.00585 | – | – |
| GCACUGGAUGUAGGAUAUCAGGACGAUAAGUCCUGAGAAGGACAUGAGGAUCACCCAUGUAAUAACUCCCAGUGCUAUAAUAUA | – | – | 0.0164 | 0.0201 |
| GGGAGACAUGAGGAUCACCCAUGUGAAAACGUGGCAGGAUAUCGAUGGAAACCAUACUGUCGAGAAGGGCCUUGUC | 0.0567 | 0.0356 | – | – |
| UGUCGGAGCAGAGGAUAUUACAUGAGGAUCACCCAUGUAUGAAACAAUAGCUGGAAACAGCAAUGUAAGAAGGCUGCUCCGACA | – | – | 0.00594 | 0.0113 |
| GGUACCUUUACAGGAUAUGCUAGCCUUUGGUUAGCAGAAGGGUGAUACAUGAGGAUCACCCAUGUGGUGCCAGGGCGUGAGCCC | 0.0792 | 0.447 | – | – |
| GUAAAUCAUGUAGGAUAUGCAUGGCGAAGCUACGCAGAAGGACAUGAGGAUCACCCAUGUCUCUCCGUCUGCGUACAGACGGAG | – | – | 0.0274 | 0.188 |
| UGGUACUAGGGAGGAUAUGGGAAGAUACAUGAGGAUCACCCAUGUUUAAGUAUGCCGAGAGGCAACUAGAAGGCCCUAGUACCU | 1.44 | 0.116 | – | – |
| AAGUAGUGUGUGAGGAUAUUGGUGGAAUGACAUAUUAAGAAGGCACAUGAGGAUCACCCAUGUGGGAUGUCACG | – | – | 0.0126 | 0.0126 |
| CUAUAUAAUACCUCAUGUACAUGAGGAUCACCCAUGUUAACUAAGGAUAUAUUUAUAUUAAUAAAGUAGAAGGUAGUACUAUUU | – | – | 0.0234 | 0.0188 |

| Sequence | apparent Kd [1] [µM] | apparent Kd [2] [µM] | apparent Kd [3] [µM] | apparent Kd [4] [µM] |
| --- | --- | --- | --- | --- |
| UGGUACUAGGGAGGAUAUGGGAAGAUACAUGAGGAUCACCCAUGUUUAAGAAUGCCGAGAGGCAACUAGAAGGCCCUGGUACCU | 0.459 | 0.0179 | – | – |
| CGGUACACAGGAUAUAACGUCUGCAACAUGAGGAUCACCCAUGUUGUCCAAACGUUGCGGUUAGAAGGGUGGGCGC | – | – | 0.0307 | 0.0708 |
| GGGUACGUCGGAGGAUAUCAUGUAAAUACAUGAGGAUCACCCAUGUCGAUGGAGACAUCGGAGAUUGAGAAGGCCGAUGUACCG | 0.192 | 0.00889 | – | – |
| ACGUUAAUUCGAGGAUAUCGGUGAUAUAUAUUACGAGAAGGCGAUAAUUGUGAUAAACUUAUAGACAUGAGGAUCACCCAUGUA | 0.0421 | 0.0382 | – | – |
| AUACUUAAUGAAGGAUAUCUUAGCAUAAACCUGAGAGAAGGUCAUUAUUACAUGAGGAUCACCCAUGUUGUGGUUAAUGGGUAA | – | – | 0.264 | 0.327 |
| GUGUACAGAGGAUAUACUUGAAUCUAGCGAAGCUAGGUUUGACAUGAGGAUCACCCAUGUAGAAGGCUGUACAC | – | – | 0.0153 | 0.0205 |
| ACACAGCGAGGAUAUACAUGAGGAUCACCCAUGUGGUGGCGGUUACGGUAGGACUAGUGUAGAAGGUGCCGUGG | – | – | 0.48 | 0.414 |
| GUCAGCUCGUGAGGAUAUACAACACUGCUUCGGCAGUGAAUUAAGAUCACAUGAGGAUCACCCAUGUAGAAGGCACGAGCUGAU | – | – | 0.017 | 0.325 |
| UUACUCAUGUAAGGAUAUGUAGCCGUUUCGGCUGCAGAAGGUACUAUAAUACAUGAGGAUCACCCAUGUCUAUAAAAUAAAGAC | 0.0346 | 0.0256 | – | – |
| GCGGAUCUAGGAUAUACAUGAGGAUCACCCAUGUAAACUCUCUUGGAUGACUACUAUUGUAGAAGGAGAUAAGC | – | – | 0.0254 | 0.041 |
| CGAGCCUAUGUAAGGAUAUCACGAUAAAACCAGCGUGAGAAGGUACAUGAGGAUCACCCAUGUUCACGACUGGC | – | – | 0.0139 | 0.0147 |
| GCUAGGAAUGUCAGGAUAUGCAGAACCUUGGUUCUGCAGAAGGGACAUGAGGAUCACCCAUGUGCUAACCUAGC | – | – | 0.0296 | 0.113 |
| UUCAGCGAUCAAGGAUAUCUAUAAACAUGAGGACAUGAGGAUCACCCAUGUUGAUCACCCAUGUAGGAGAAGGUGAACAUGAGG | 0.0818 | 0.0298 | – | – |
| CUUUUAUAAUAGAAGGUAGACUUCAUGAGGAUCACCCAUGUGUUGGUACUAAGGAUAUGUAGUAACAUGAGGAUCACCCAUGUU | 0.0226 | 0.0222 | – | – |
| CGUUAAUAUCGAGGAUAUGUCUAGACACAUGAGGAUCACCCAUGUAUGUGUAUAGAAGGCGAUAUUAACAGCAUGUUACAUGCG | 0.0383 | 0.0167 | – | – |
| GGAUAGGACAGAGGAUAUACGUGCUAGAGAUACUAGCAAAAUUUCCUUACAUGAGGAUCACCCAUGUAGAAGGCUGUCCUAUCG | – | – | 0.00579 | 0.0127 |
| CUUCGACAUGAGGAUCACCCAUGUCAGGAUAUUGUGUAUCGGGUUUUUUACGGUAAGGCAAGAAGGGAUGUGUG | – | – | 0.033 | 0.0302 |
| GUCAACUCGUGAGGAUAUACAACACUGCUUCGGCAGUGUAUUAAGAUCACAUGAGGAUCACCCAUGUAGAAGGCACGAGCUGAU | – | – | 0.0144 | 0.214 |
| CGCUAUUAUGUAGGAUAUACAUUUUUUAUGUAUGUAGAAGGACAUGAGGAUCACCCAUGUAAAUAAAUUUUAAUUAUCAUAGCG | – | – | 0.0219 | 0.0183 |
| CUGUAGUGAGGAUAUUAUUUGCAAGCCCUAGACGGCGCGAAUGAGAAGGUACAUGAGGAUCACCCAUGUGGUUG | – | – | 0.126 | 0.297 |
| GGACGACCCAUUAACAUGAGGAUCACCCAUGUCAAAAGACAUGAGGAUAUGGUACCUAAUUGGUACCAGAAGGCAUGGUCGUCC | 1.47 | 0.107 | – | – |
